Source: PubChem BioAssay (Johns Hopkins Ion Channel Center)
Sampled rows, rich in hits. Any-hit rate of the full collection: about 3.5%.
RGS4 act: potentiators or activators of RGS4; HEK293 M3R/inducible RGS4, carbachol calcium flux Fluo4; stronger effect = lower value; B-score at 10 µM; actives 0.92% (n = 310,000);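 active means B-score of the integrated calcium signal more than 4 SD below the library mean, with starting fluorescence not abnormally high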;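 further: negative B-score means reduced calcium response which marks RGS4 activation or potentiation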
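Also added: carbachol at ECmax as muscarinic agonist stimulus; Assay system: HEK293 cells with stable M3R and inducible RGS4; Timing: overnight RGS4 induction, 30 min dye load 37 °C, 20 min compound RT; Measured by: Fluo4-AM (2 µM) calcium-flux fluorescence, kinetic read.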
MrgX1 ag: agonists of human MrgX1 receptor. B-score at 10 µM. AID 588627. Q96LB2. MrgX1-HEK293 cells, Fluo-4 calcium fluorescence, agonist mode; stronger effect = higher value. actives 0.44% (n = 310,000);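 active means calcium response B-score plate-corrected fluorescence ratio at least 3 library SD, with starting fluorescence B-score inside 5 SD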
Target sequence (Q96LB2 whole entry, looked up): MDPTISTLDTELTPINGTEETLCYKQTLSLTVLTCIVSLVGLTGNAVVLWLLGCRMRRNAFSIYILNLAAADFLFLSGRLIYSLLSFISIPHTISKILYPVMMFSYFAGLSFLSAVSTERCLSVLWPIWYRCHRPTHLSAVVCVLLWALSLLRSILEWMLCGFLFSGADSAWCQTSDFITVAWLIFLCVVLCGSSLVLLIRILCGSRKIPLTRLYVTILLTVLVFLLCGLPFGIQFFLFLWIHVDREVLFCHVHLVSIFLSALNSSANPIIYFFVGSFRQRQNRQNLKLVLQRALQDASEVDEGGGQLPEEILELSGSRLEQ
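Material: MrgX1-expressing HEK293 cells; input: 15,000 cells per well; doses: test compound given as first of three sequential additions; schedule: overnight plating before 1 h dye loading; technique: Fluo-4 NW calcium-flux fluorescence, kinetic read; evaluation: baseline-normalised fluorescence change ratio, B-scored; control set: plate-wise positive and negative controls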
MrgX1 PAM: allosterically activates human MrgX1 receptor signaling. B-score at 10 µM. actives 0.63% (n = 310,000). MrgX1-HEK293, Fluo-4 calcium flux, FDSS; stronger effect = higher value;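 active means plate-corrected calcium response at least 3 library SD above typical, normal starting fluorescence, not activating the receptor alone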;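 further: compound read alongside a low EC10 to EC30 dose of BAM8-22 agonist; peak minus trough fluorescence over baseline measured at the second addition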
MrgX1 antag: blocks BAM8-22 activation of human MrgX1 receptor; B-score at 10 µM; MRGX1-HEK293 calcium flux, Fluo-4, BAM8-22 antagonism; stronger effect = lower value; actives 1.3% (n = 310,000); Q96LB2; AID 588676;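 active means calcium-response B-score plate-corrected more than 3 library SD below zero, starting fluorescence within 5 deviations, no agonist response on first addition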;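 further: peak minus trough fluorescence over baseline after final BAM8-22 challenge near maximal dose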
RGS4 inh: human RGS4 inhibition | HEK293 M3R/RGS4 inducible, Fluo-4 calcium flux; stronger effect = higher value; triggered by carbachol at its EC20 | B-score at 10 µM | AID 463165 | actives 0.45% (n = 310,000) | P49798;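 active means B-score, a plate-corrected calcium signal, over three deviations above library mean, with baseline fluorescence within five deviations of library mean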;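 further: RGS4 expression induced by doxycycline in cells with stable M3 receptor; B-score is computed from the integrated fluorescence ratio over baseline after carbachol; higher B-score means a larger calcium signal and so more RGS4 inhibition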
Target sequence (P49798 whole entry, looked up): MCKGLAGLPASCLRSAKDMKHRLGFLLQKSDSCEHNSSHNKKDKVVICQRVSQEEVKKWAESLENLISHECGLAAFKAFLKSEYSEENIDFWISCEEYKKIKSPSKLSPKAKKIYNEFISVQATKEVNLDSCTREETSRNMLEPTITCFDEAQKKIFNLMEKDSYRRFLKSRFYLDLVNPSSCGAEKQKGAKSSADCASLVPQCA
Starred values were filed as active, the others as inactive; i = inactive; · = no result shown.

SMILES	RGS4 act	MrgX1 ag	MrgX1 PAM	MrgX1 antag	RGS4 inh
Cc1cc(C)n(CC(O)COc2ccccc2Br)n1 (configuration not stated)	i	i	i	i	i
Cc1ccnc(NC(=O)CNC(=O)c2ccc(Br)o2)c1	i	i	i	i	i
CC1CCCCC1NC(=O)CN(C)S(=O)(=O)c1cccc2cccnc12 (configuration not stated)	i	i	i	i	i
COc1ccc(OC)c(NCc2nnc(-c3ccccc3)o2)c1	i	i	i	i	i
OCCn1c(C(F)(F)F)nc2ccccc21	i	i	i	i	i
CC1(C(=O)N2CC3(CC(c4ccccc4)=NO3)C[C@H]2C(=O)NCC(N)=O)CC1 (some centres not stated)	i	i	i	-5.6*	i
O=c1[nH]c(=S)[nH]cc1Oc1ccc(Cl)cc1Cl	i	·	·	·	i
O=C(O)c1cc(-c2ccc(/C=c3\sc4nc5ccc(Br)cc5n4c3=O)o2)ccc1Cl	i	42*	i	i	i
CCc1noc(C)c1C(=O)N1CCCC(CCC(=O)NCc2cccc(OC)c2)C1 (configuration not stated)	i	i	i	-6.5*	i
CCN(CC)c1ccc2cc(/C(N)=N/NC(=O)c3cccs3)c(=O)oc2c1	i	i	27*	i	i
COc1ccc(C(C(=O)NC(C)(C)C)N(C(=O)CCC(=O)Nc2cc(C)on2)c2ccccc2F)cc1 (configuration not stated)	i	i	i	i	i
CC(=O)C(/C=N/c1cc(-c2ccc(C)cc2)nn1-c1ccccc1)=C(\C)O	i	i	i	i	i
O=C1NCC(c2ccccc2)C1C(=O)N/N=C/c1ccc(Cl)s1 (configuration not stated)	i	31*	i	i	i
O=C1CSC(c2cccc([N+](=O)[O-])c2)N1c1ccccc1 (configuration not stated)	-7.5*	i	i	i	i
CCn1c(=O)c(C(=O)NNC(=O)c2ccccc2F)c(O)c2ccccc21	-8.7*	114*	i	i	i
COc1ccccc1C(=O)NC(=O)COC(=O)Cn1[nH]c(=O)c2ccccc2c1=O	i	i	i	-4.5*	i
O=C(O)/C=C/C(=O)NCc1ccccn1	i	i	i	-6.7*	i
O=C(CS(=O)(=O)c1ccccc1)c1cc2cc(F)ccc2oc1=O	i	61*	i	i	i
COc1cccc(NC(=O)C(OC(=O)c2ccc([N+](=O)[O-])o2)c2ccccc2)c1 (configuration not stated)	i	i	i	i	i
Cc1ccc(CS(=O)(=O)CC(C)(O)c2ccc(Cl)cc2)cc1 (configuration not stated)	i	i	i	i	i
COc1ccc(CCNC(=O)c2cc(C(=O)c3cc(C)ccc3O)cn(CCc3ccc(OC)cc3)c2=O)cc1	-8.7*	i	i	i	i
CCN(CC)CCSc1nc(O)c(-c2ccccc2)c(=O)n1-c1ccccc1	i	i	i	i	i
COc1cccc(N2CCC(N3CCN(C)C(CCO)C3)CC2)c1 (configuration not stated)	i	i	i	i	i
CCN(c1ccccc1)P(=O)(Nc1ccccc1)Nc1ccccc1	i	i	i	i	i
CN(C)CC/C=C1/c2cc(F)ccc2Sc2ccc(Cl)cc21	-10*	i	i	i	i
SMILES	RGS4 act	MrgX1 ag	MrgX1 PAM	MrgX1 antag	RGS4 inh
CCCn1c(=O)c(C(=O)NNC(=O)c2ccc(Cl)cc2Cl)c(O)c2ccccc21	i	38*	i	i	i
COc1c(Cl)cnn(-c2ccccc2)c1=O	i	i	i	i	i
CN1C(=O)/C(=C/c2ccccc2OCc2ccc(F)cc2)N(C)C1=S	-9.6*	i	i	-5.2*	i
O=C(O)CCS(=O)(=O)c1nc(-c2cccs2)cc(C(F)(F)F)n1	i	i	i	i	i
CCOc1ccc(C2C(C#N)=C(N)SC(N)=C2C#N)cc1OCC	i	i	i	i	i
COc1ccc2c(Cl)c(C(=O)N/N=C3\CCCC(=O)C3)sc2c1	i	i	i	-7.4*	i
CN(Cc1ccccc1F)c1nc(-c2cccnc2)nc2ccccc12	-14*	i	i	i	i
COc1ccccc1N1CCN(C(=O)c2cc3c(C)nc4ccccc4c3o2)CC1	-7.4*	i	i	i	i
C/C(=N/NC(=O)c1ccccc1O)c1ccc(N2C(=O)C3CCCCC3C2=O)cc1 (configuration not stated)	i	i	i	-8*	i
O=S(=O)(Nc1c(S(=O)(=O)c2ccccc2)c2nc3ccccc3nc2n1C1CCCCC1)c1ccccc1	-10*	i	i	i	i
Cc1cccc(C)c1OCC(=O)NNC(=S)NC(=O)C1CC1	i	63*	i	i	i
O=C(NNC(=S)NC(=O)c1ccc(Br)cc1)c1ccc([N+](=O)[O-])cc1	i	i	i	i	i
COc1ccc(CCNC(=S)NCCc2ccc(OC)c(OC)c2)cc1OC	i	i	i	i	i
O=C(NCC(=O)N1CCN(Cc2ccccc2)CC1)c1ccc(Br)o1	i	i	i	i	i
Clc1ccc(OCc2nc3ccccc3[nH]2)cc1	i	i	i	i	i
Cc1cc(OCC(=O)Nc2nccs2)c2c(C)cc(=O)oc2c1	i	i	i	i	i
CCCOC(=O)c1c(NC(=O)/C=C/c2cnn(C)c2C)sc(C(=O)OCC)c1C	i	i	i	-4.6*	i
O=Cc1cc(Br)c(OC(=O)N2CCOCC2)c(Br)c1	i	27*	i	i	i
COc1cc(/C=C2\SC(=S)N(Nc3ncc(C(F)(F)F)cc3Cl)C2=O)ccc1O	i	i	17*	i	i
O=C(COC(=O)c1cc(=O)c2ccccc2o1)Nc1ccc2ccccc2c1	i	i	i	i	i
Cc1c(C)c2ccc(OC(C)C(=O)NC3CCN(Cc4ccccc4)CC3)cc2oc1=O (configuration not stated)	i	i	i	i	i
Cc1ccc(-n2c(SCC(=O)NNC(=S)Nc3ccccc3)nc3ccccc3c2=O)cc1	i	i	7.4*	i	i
CCCCCCCCCCCCCCCC[N+](C)(C)CCN(Cc1ccc(OC)cc1)c1ncccn1	·	56*	i	i	·
CCN(CC)S(=O)(=O)c1cccc(NC(=O)CC2CCCC2)c1	i	i	i	i	i
N#C/C(=C(/O)CCl)c1nc(-c2ccccc2)cs1	i	i	i	-6.1*	i
